Among the data in ChEMBL document CHEMBL3244229, “Nonsteroidal antiinflammatory agents. 1. 5-Alkoxy-3-biphenylylacetic acids and related compounds as new potential antiinflammatory agenst” (J Med Chem, 1977) are LD50 and ED50 values, retold here.

Data set [1] in a line: Acute toxicity in ip dosed ddY mouse measured after 168 hrs. It counts as organism-based. To be noted: in vivo. In outline: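 Male ddY mice, four per group, given a single ip injection; deaths assessed 168 h after dosing. LD50 calculated by the method of Weil.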
The test system of a further data set is Rattus norvegicus. Briefly: Antiinflammatory activity in Wistar rat assessed as inhibition of carrageenan-induced paw edema administered 30 mins prior challenge measured after 3 hrs. It counts as functional. In outline:
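Rats were dosed orally. Thirty minutes later, 1% carrageenan was injected subcutaneously into the plantar surface of the hind paw, and paw volume was remeasured 3 h afterward. Percent inhibition came from comparing the volume increase against a control group. ED50 (dose giving 50% inhibition) was derived from least-squares probit response vs log dose regression.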
(The carrageenan paw model is a standard test of acute inflammation.)

The next data set concerns Mus musculus. Briefly: Analgesic activity in ip dosed ddY mouse assessed as prevention of pseudoavoidance reflex co-administered with 5 mg/kg, sc morphine hydrochloride by tail pinch method. The format is functional. In a few lines:
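Groups of eight male ddY mice (25–30 g) got the compound ip as a suspension in 0.5% CMC, together with a threshold dose of morphine hydrochloride (5 mg/kg sc). The read-out was prevention of pseudoavoidance reflexes (biting, squeaking, looking backward) after tail pinching with forceps. ED50 was calculated by the Litchfield–Wilcoxon method.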

Molecules are shown by their SMILES.

One may read the LD50 as the dose at which mortality reaches 50%. The ED50 is the dose that gives a 50% effect, or the effect in half of the subjects. Molecule `COc1cc(CC(=O)O)cc(C(C)C)c1` showed an LD50 at 168 h in data set [1] of 1600 mg/kg. Further, the ED50 in the data set on Rattus norvegicus was more than 100 mg/kg.
On the same counts, the results for `CCCCOc1cc(C)cc(CC(=O)O)c1` are 673 mg/kg and more than 100 mg/kg.
In the same order, the values of `COc1cc(CC(=O)O)cc(C2CCCCC2)c1` are 564 mg/kg and more than 100 mg/kg.
Consider `COc1cc(CC(=O)O)cc(-c2ccc(F)cc2)c1`, for which the LD50 at 168 h in data set [1] came out at 565 mg/kg. Besides, the ED50 in the data set on Rattus norvegicus is 50 mg/kg.
On the same counts, the results for `COc1cc(CC(=O)O)cc(-c2ccc(Cl)cc2Cl)c1` are 336 mg/kg and 70 mg/kg.
On the same counts, the results for `COc1cc(CC(=O)O)cc(-c2ccc(C)cc2)c1` are 566 mg/kg and more than 100 mg/kg.
In the same order, the values of `Cc1cc(CC(=O)O)cc(OCC(C)C)c1` are 1000 mg/kg and more than 100 mg/kg.
Take `COc1ccc(-c2cc(CC(=O)O)cc(OC)c2)cc1`: the LD50 at 168 h in data set [1] stood at 636 mg/kg. Also, the ED50 in the data set on Mus musculus was 165 mg/kg; with Rattus norvegicus it was more than 100 mg/kg.
`COc1cc(C)cc(CC(=O)O)c1` registered an LD50 at 168 h in data set [1] of 673 mg/kg. Further, in the data set on Rattus norvegicus, the 50% effective dose (ED50) was more than 100 mg/kg.
`O=C(O)Cc1cc(O)cc(-c2ccc(Cl)cc2)c1` came in with an LD50 at 168 h in data set [1] of 141 mg/kg. For the same molecule, in the data set with Rattus norvegicus, the ED50 is more than 100 mg/kg.
In the same order, the values of `COc1cc(CC(=O)O)cc(-c2ccccc2)c1` are 566 mg/kg and 60 mg/kg.
In the same order, the values of `COC(=O)Cc1cc(O)cc(-c2ccc(Cl)cc2)c1` are more than 1600 mg/kg and more than 100 mg/kg.
On the same counts, the results for `CCOc1cc(CC(=O)O)cc(-c2ccccc2)c1` are 400 mg/kg and more than 100 mg/kg.
`CCCOc1cc(CC(=O)O)cc(-c2ccccc2)c1` registered an LD50 at 168 h in data set [1] of 475 mg/kg. Moreover, the ED50 in the data set on Rattus norvegicus is more than 100 mg/kg.
In the same order, the values of `CCCCOc1cc(CC(=O)O)cc(-c2ccccc2)c1` are more than 1600 mg/kg and more than 100 mg/kg.
In the same order, the values of `CC(C)COc1cc(CC(=O)O)cc(-c2ccccc2)c1` are 566 mg/kg and more than 100 mg/kg.
In data set [1], `CCCCCOc1cc(CC(=O)O)cc(-c2ccccc2)c1` yielded an LD50 at 168 h of 1130 mg/kg. Further, in the data set with Rattus norvegicus, the ED50 was more than 100 mg/kg.
In the same order, the values of `CCOc1cc(CC(=O)O)cc(-c2ccc(Cl)cc2)c1` are 284 mg/kg and 51 mg/kg.
On the same counts, the results for `CCCOc1cc(CC(=O)O)cc(-c2ccc(Cl)cc2)c1` are 400 mg/kg and 97 mg/kg.
`CCCCOc1cc(CC(=O)O)cc(-c2ccc(Cl)cc2)c1` gave an LD50 at 168 h in data set [1] of 237 mg/kg. Besides, the ED50 in the data set with Rattus norvegicus was more than 100 mg/kg.
On the same counts, the results for `CC(C)COc1cc(CC(=O)O)cc(-c2ccc(Cl)cc2)c1` are 139 mg/kg and more than 100 mg/kg.
On the same counts, the results for `CCCCCOc1cc(CC(=O)O)cc(-c2ccc(Cl)cc2)c1` are 475 mg/kg and more than 100 mg/kg.
On the same counts, the results for `CCOC(=O)Cc1cc(O)cc(-c2ccc(Cl)cc2)c1` are more than 1600 mg/kg and more than 100 mg/kg.
Take `COc1cc(CCO)cc(-c2ccc(Cl)cc2)c1`: the LD50 at 168 h in data set [1] came out at 673 mg/kg. For the same molecule, in the data set on Rattus norvegicus, the ED50 turned out to be 47 mg/kg.
On the same counts, the results for `COc1cc(CCC(=O)O)cc(-c2ccc(Cl)cc2)c1` are 284 mg/kg and more than 100 mg/kg.
In the same order, the values of `COc1cc(CC(N)=O)cc(-c2ccc(Cl)cc2)c1` are more than 1600 mg/kg and more than 100 mg/kg.
In the same order, the values of `COc1cc(CC(=O)NO)cc(-c2ccc(Cl)cc2)c1` are more than 1600 mg/kg and more than 100 mg/kg.
Regarding `COC(=O)Cc1cc(OC)cc(-c2ccc(Cl)cc2)c1`, in data set [1], the LD50 at 168 h came out at 1600 mg/kg. The ED50 in the data set with Rattus norvegicus came out at 35 mg/kg.
In the same order, the values of `CCOC(=O)Cc1cc(OC)cc(-c2ccc(Cl)cc2)c1` are 1130 mg/kg and 29 mg/kg.
On the same counts, the results for `COC(=O)Cc1cc(OC(C)=O)cc(-c2ccc(Cl)cc2)c1` are more than 1600 mg/kg and more than 100 mg/kg.
On the same counts, the results for `COC(=O)Cc1cc(OS(C)(=O)=O)cc(-c2ccc(Cl)cc2)c1` are 1130 mg/kg and more than 100 mg/kg.
Consider `COc1cc(C(=O)O)cc(-c2ccc(Cl)cc2)c1`, for which, in data set [1], the LD50 at 168 h worked out at 1130 mg/kg. The ED50 in the data set on Rattus norvegicus was more than 100 mg/kg.
For `COc1cc(CC(=O)O)cc(-c2ccccc2Cl)c1`, the LD50 at 168 h in data set [1] amounted to 252 mg/kg. For the same molecule, the median effective dose (ED50) in the data set with Mus musculus was determined as 195 mg/kg; in the data set on Rattus norvegicus, 39 mg/kg.
The molecule `COc1cccc(CC(=O)O)c1` gave an LD50 at 168 h in data set [1] of 504 mg/kg. The ED50 in the data set on Rattus norvegicus was more than 100 mg/kg.
Consider `COc1cc(CC(=O)O)cc(-c2ccc(Cl)cc2)c1`, for which, in data set [1], the LD50 at 168 h was 570 mg/kg. Moreover, the ED50 in the data set on Mus musculus came to 38 mg/kg; in the data set on Rattus norvegicus, 11 mg/kg.
On the same counts, the results for `CC(C)Cc1ccc(C(C)C(=O)O)cc1` (stereo unspecified) [IBUPROFEN] are 336 mg/kg, 69 mg/kg and 25 mg/kg.
